According to ChEMBL document CHEMBL2311356, “The effect of 17-N substituents on the activity of the opioid κ receptor in nalfurafine derivatives” (Bioorg Med Chem Lett, 2013):

Assays:
[1] = target: T1, Kappa-type opioid receptor (Homo sapiens, UniProt P41145); assay: Agonist activity at human recombinant kappa opioid receptor expressed in CHO cells after 2 hrs by [35S]-GTPgammaS binding assay relative to control; type: functional, cell-based
Outline: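 CHO cell membranes carrying the recombinant human κ receptor were incubated with [³⁵S]GTPγS, GDP and the test agent. U-69,593 served as the reference κ agonist. Values are means of four samples.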

[2] = target: T1, Kappa-type opioid receptor; assay: Agonist activity at human recombinant kappa opioid receptor expressed in CHO cells after 2 hrs by [35S]-GTPgammaS binding assay; type: functional, cell-based
Outline: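 CHO cell membranes carrying the recombinant human κ receptor were incubated with [³⁵S]GTPγS, GDP and the test agent. Values are means of four samples.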

[3] = target: Kappa-type opioid receptor (Cavia porcellus, UniProt P41144); assay: Displacement of [3H]U69593 from kappa opioid receptor in guinea pig cerebellum after 1 hr by liquid scintillation counting analysis
Outline: (§1)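 Radioligand displacement from membranes used [³H]DAMGO for μ and [³H]DPDPE for δ, both on mouse whole brain without cerebellum. For κ it used [³H]U-69,593 on guinea pig cerebellum. Values are means of three samples.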

[4] = target: Delta-type opioid receptor (Mus musculus, UniProt P32300); assay: Displacement of [3H]DPDPE from delta opioid receptor in mouse whole brain membranes without cerebellum after 1 hr by liquid scintillation counting analysis; type: cell membranes, Membrane; outline: as §1
[5] = target: Mu-type opioid receptor (Mus musculus, UniProt P42866); assay: Displacement of [3H]DAMGO from mu opioid receptor in mouse whole brain membranes without cerebellum after 1 hr by liquid scintillation counting analysis; type: cell membranes, Membrane; outline: as §1
[6] = Selectivity ratio of Ki for mu opioid receptor in mouse whole brain membranes without cerebellum to Ki for kappa opioid receptor in guinea pig cerebellum; type: cell membranes
[7] = Selectivity ratio of Ki for delta opioid receptor in mouse whole brain membranes without cerebellum to Ki for kappa opioid receptor in guinea pig cerebellum; type: cell membranes

Chain of Delta-type opioid receptor (P32300 whole entry): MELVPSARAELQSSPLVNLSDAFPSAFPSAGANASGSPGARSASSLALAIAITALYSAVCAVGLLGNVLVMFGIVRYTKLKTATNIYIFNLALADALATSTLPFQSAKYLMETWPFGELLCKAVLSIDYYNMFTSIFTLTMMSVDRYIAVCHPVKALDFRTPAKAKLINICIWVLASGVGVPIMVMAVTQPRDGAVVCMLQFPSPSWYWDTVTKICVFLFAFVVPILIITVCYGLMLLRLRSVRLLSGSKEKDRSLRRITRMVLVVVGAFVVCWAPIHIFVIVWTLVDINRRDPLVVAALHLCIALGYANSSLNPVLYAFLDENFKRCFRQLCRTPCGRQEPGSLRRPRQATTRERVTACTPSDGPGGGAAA
Chain of Kappa-type opioid receptor (Cavia porcellus, UniProt P41144) (P41144 whole entry): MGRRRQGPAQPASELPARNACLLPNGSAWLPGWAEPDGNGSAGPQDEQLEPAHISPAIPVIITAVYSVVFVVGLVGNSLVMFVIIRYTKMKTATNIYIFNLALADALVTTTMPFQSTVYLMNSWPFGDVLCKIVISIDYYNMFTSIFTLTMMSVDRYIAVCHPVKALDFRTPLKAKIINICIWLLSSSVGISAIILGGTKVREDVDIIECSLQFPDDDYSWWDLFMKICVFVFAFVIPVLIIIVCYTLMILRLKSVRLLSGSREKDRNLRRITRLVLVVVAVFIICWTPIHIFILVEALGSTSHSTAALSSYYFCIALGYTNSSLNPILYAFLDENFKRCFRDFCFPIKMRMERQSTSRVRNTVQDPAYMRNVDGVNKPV
T1 sequence (P41145 whole entry): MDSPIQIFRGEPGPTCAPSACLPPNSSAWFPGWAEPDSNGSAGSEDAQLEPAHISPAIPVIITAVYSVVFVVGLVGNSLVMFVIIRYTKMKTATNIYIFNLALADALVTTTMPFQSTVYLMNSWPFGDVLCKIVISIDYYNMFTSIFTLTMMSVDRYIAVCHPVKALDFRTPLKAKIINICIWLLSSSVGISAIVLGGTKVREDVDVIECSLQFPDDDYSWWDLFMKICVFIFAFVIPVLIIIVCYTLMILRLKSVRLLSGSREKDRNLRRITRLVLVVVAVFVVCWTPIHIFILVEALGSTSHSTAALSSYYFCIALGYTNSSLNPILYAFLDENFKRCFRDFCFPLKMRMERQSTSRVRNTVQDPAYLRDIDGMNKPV
Chain of Mu-type opioid receptor (P42866 whole entry): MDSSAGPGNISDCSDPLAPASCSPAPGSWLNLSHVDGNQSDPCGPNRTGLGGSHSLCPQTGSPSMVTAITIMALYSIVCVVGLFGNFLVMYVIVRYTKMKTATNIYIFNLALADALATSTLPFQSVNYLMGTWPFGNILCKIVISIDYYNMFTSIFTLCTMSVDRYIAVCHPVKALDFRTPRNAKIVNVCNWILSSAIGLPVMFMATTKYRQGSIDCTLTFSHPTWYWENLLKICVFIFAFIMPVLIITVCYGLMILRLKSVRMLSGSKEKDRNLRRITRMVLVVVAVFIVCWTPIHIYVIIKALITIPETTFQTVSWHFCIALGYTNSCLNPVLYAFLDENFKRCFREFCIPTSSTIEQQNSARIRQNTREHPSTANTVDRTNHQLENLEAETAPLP

Structure (SMILES) | Emax [1] [%] | EC50 [2] [nM] | Ki [3] [nM] | Ki [4] [nM] | Ki [5] [nM] | Ratio Ki [6] | Ratio Ki [7]
CN(CCC[C@]1(O)[C@H]2CCN(CC(F)(F)F)[C@@H]1Cc1ccc(O)c(O)c12)C(=O)/C=C/c1ccoc1 | 89 | 32.2 | 4.58 | > 1000 | > 1000 | – | –
CN(C(=O)/C=C/c1ccoc1)[C@@H]1CC[C@@]2(O)[C@H]3Cc4ccc(O)c5c4[C@@]2(CCN3CC2CC2)[C@H]1O5 | 98.1 | – | – | – | – | – | –
CN(CCC[C@]1(O)[C@H]2CCN(CCF)[C@@H]1Cc1ccc(O)c(O)c12)C(=O)/C=C/c1ccoc1 | 95.2 | 2.23 | 0.507 | > 1000 | 8.39 | 16.6 | –
CN(CCC[C@]1(O)[C@H]2CCN(CC(F)F)[C@@H]1Cc1ccc(O)c(O)c12)C(=O)/C=C/c1ccoc1 | 101 | 22.4 | 2.19 | > 1000 | > 1000 | – | –
CN(CCC[C@]1(O)[C@H]2CCN(C)[C@@H]1Cc1ccc(O)c(O)c12)C(=O)/C=C/c1ccoc1 | 90.4 | 11.3 | 0.735 | 35.7 | 2.77 | 3.77 | 48.6
CCN1CC[C@H]2c3c(ccc(O)c3O)C[C@@H]1[C@]2(O)CCCN(C)C(=O)/C=C/c1ccoc1 | 97.4 | 3.79 | 0.625 | 512 | 11 | 17.6 | 818
CC(C)CN1CC[C@H]2c3c(ccc(O)c3O)C[C@@H]1[C@]2(O)CCCN(C)C(=O)/C=C/c1ccoc1 | 99.5 | 8.07 | 0.59 | 514 | 46.2 | 78.4 | 872
CCCN1CC[C@H]2c3c(ccc(O)c3O)C[C@@H]1[C@]2(O)CCCN(C)C(=O)/C=C/c1ccoc1 | 86.5 | 2.72 | 0.328 | 176 | 19.2 | 58.4 | 537
